# Source: PubChem (several laboratories)
# m5-HT2A agonist = mouse HTR2A agonism via beta-arrestin recruitment. CHO-K1 mHTR2A beta-arrestin complementation, luminescence; percent of 30 µM serotonin response. activation, % at 7.6 µM. hit rate 0.66% among 360,000. AID 624169;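 active means activation above a run cutoff, the mean activation of all tested compounds plus 3 SD, cut at about 14% in these data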
# APJ ag = agonists of human APJ apelin receptor; P35414; CHO-K1 APJ PathHunter beta-arrestin, luminescence; 0% DMSO wells, 100% apelin; activation, % at 20 µM; hit rate 0.11% among 330,000; AID 2520;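 active means activation more than six SD over the plate average, tested at 20 µM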
#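 Assay system: engineered CHO-K1 APJ arrestin reporter cells; Amount: 1000 CHO-K1 reporter cells seeded per well; Dosing: one dose, 20 µM compound, 1% DMSO; Times: compound stimulation 90 min at 25 °C, detection 60 min; Measured by: luminescent beta-gal fragment complementation, chemiluminescent substrate; Read-out: APJ–arrestin association signal; Controls: DMSO vs Apelin-13 10 nM.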
# CXCR6 inh = blocks human CXCR6 beta-arrestin recruitment; CHO-K1 PathHunter CXCR6 beta-arrestin, luminescence; inhibition, % at 20 µM; hit rate 0.36% among 360,000; AID 602244; in the data active means inhibition above about 34%, passing the limit was not always enough;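 further: antagonist mode with CXCL16 agonist at 10 nM final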
# CCR6 antag = antagonists of human CCR6 receptor; inhibition, % at 20 µM; P51684; AID 493098; CHO-K1 CCR6 PathHunter beta-arrestin, luminescence, CCL20-stimulated; hit rate 0.49% among 340,000;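 active means compounds whose inhibition of the agonist-driven luminescence signal at 20 µM reaches about 50%, limit read from the data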;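 further: cells stimulated with CCL20 at 14 nM final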
# APJ antag = antagonists of human APJ apelin receptor. P35414. CHO-K1 APJ beta-arrestin complementation, luminescence. inhibition, % at 20 µM. hit rate 0.32% among 330,000. AID 2521;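 active means inhibition above about 40% at 20 µM, limit read from the data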;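 further: cells challenged with 10 nM apelin-13 agonist together with compound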
# EBI2 antag = EBI2 (human) antagonism; hit rate 0.81% among 360,000; inhibition, % at 5 µM; EBI2 beta-arrestin recruitment, luminescence, 7a,25-OHC stimulated; P32249; in the data active means inhibition above about 38%;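 further: enzyme fragment complementation signal reports receptor beta-arrestin coupling in cells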
# Target sequence (P32249 whole entry, looked up, the tested form may be a part): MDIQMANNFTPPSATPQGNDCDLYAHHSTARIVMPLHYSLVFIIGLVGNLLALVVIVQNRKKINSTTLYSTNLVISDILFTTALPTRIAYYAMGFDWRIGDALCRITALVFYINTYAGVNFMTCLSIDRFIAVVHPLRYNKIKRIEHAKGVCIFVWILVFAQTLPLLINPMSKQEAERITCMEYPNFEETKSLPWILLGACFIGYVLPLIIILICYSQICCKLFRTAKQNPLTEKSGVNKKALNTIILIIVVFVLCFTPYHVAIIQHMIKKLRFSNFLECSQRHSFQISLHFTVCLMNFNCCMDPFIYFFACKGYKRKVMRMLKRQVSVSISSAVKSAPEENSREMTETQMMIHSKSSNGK
# APJ antag confirm = APJ receptor antagonism confirmation; shares compounds with APJ antag; APJ beta-arrestin recruitment, luminescence, antagonist mode; inhibition, % at 20 µM; hit rate 66% among 950; in the data active means inhibition above about 50%
# Hits are given with their value; – = inactive; · = no result shown. Most compounds without a hit are left out; they make up all but 2.2% or so of the library.
SMILES,m5-HT2A agonist,APJ ag,CXCR6 inh,CCR6 antag,APJ antag,EBI2 antag,APJ antag confirm
O=C1Nc2ccccc2C(=O)N(Cc2ccccc2)C1C(=O)NC1CC1 (centres undefined),–,·,·,·,·,–,·
C=CCNc1oc(Cc2cccc3ccccc23)nc1C#N,–,–,–,–,–,–,·
C=CCSC(=S)Nc1c(C)n(C)n(-c2ccccc2)c1=O,–,–,–,–,46.5,–,–
O=[N+]([O-])c1cnc(Sc2ccncn2)s1,–,–,75.0,80.5,54.7,–,67.3
O=C1NCCN1c1ncc([N+](=O)[O-])s1,–,–,–,–,–,–,·
Cc1cc([N+](=O)[O-])nn1CC(=O)NNC(=S)Nc1ccc([N+](=O)[O-])cc1,–,–,–,–,47.0,–,70.4
Clc1ccc(-c2cn3cc(Br)ccc3n2)cc1Cl,–,–,–,–,–,–,·
Brc1cccc(-c2nc3c4ccccc4ccn3c2Cc2ccsc2)c1,–,·,–,·,·,–,·
Cc1c(C(=O)NCc2ccc(C(C)C)cc2)sc(=O)n1Cc1ccc(S(=O)(=O)N(C)C)cc1,–,·,–,·,·,–,·
Cc1[nH]n(C(N)=S)c(=O)c1N=Nc1ccc(S(=O)(=O)N2CCCC2)cc1,–,–,–,–,57,–,80
CCOC(=O)c1cnn(-c2nc(-c3ccccc3)cs2)c1C(F)(F)F,–,–,·,–,–,·,·
CC(C)(C)OC(=O)N1CCCN(C(=O)c2ccc(Cl)cc2)CC1,–,–,–,–,–,–,·
Cc1ccc2nsnc2c1NC(=O)Cc1ccc(Cl)cc1,–,–,–,–,45,–,–
CCNC(=S)Nc1ccc2c(c1)c(=O)n(C)n2-c1ccc(C(C)(C)C)cc1,–,·,–,·,·,–,·
Cc1ccccc1-c1cc2nc(NCc3ccc4occc4c3)n(C)c(=O)c2s1,–,·,–,·,·,–,·
O=C1O[C@@H](c2ccccc2)C[C@@H](O)C(=O)CCc2ccccc21,–,·,–,·,·,–,·
CCCCNC(=O)c1[nH]c(=O)cnc1-c1ccccc1,–,·,–,·,·,–,·
C[C@@H]1[C@H](c2ccccc2)Oc2ccc(Cl)cc2S(=O)(=O)N1CC1CCCN1C(=O)OC(C)(C)C (some centres undefined),–,·,–,–,·,–,·
Cc1nc(-n2[nH]c3c(c2=O)CCCC3)[nH]c(=O)c1Cc1ccccc1,–,–,40.7,73.8,50.0,–,80.9
O=C(NCCNC(=O)c1ccc(-c2cc(Cl)ccc2Cl)o1)c1cnccn1,–,·,–,·,·,–,·
Cc1ccc(C(=O)COC(=O)CN2C(=O)C3C4CCC(C4)C3C2=O)cc1[N+](=O)[O-] (centres undefined),–,–,–,–,49,–,–
COc1ccc(/C=C2\SC(=S)N(Cc3cccnc3)C2=O)cc1C,–,–,–,–,–,–,·
O=C(Nc1ccn(C2CCC(CO)O2)c(=O)n1)c1ccccc1 (centres undefined),–,·,–,·,·,–,·
COc1cc([N+](=O)[O-])ccc1NC(=S)NNC(=O)CCC(=O)Nc1ccccc1Cl,–,–,–,–,45,–,51
O=C(Nc1ccc(F)cc1)C(c1ccnc2ccccc12)N1CCN(c2cccc(C(F)(F)F)n2)CC1 (centres undefined),–,·,·,·,·,–,·
SMILES,m5-HT2A agonist,APJ ag,CXCR6 inh,CCR6 antag,APJ antag,EBI2 antag,APJ antag confirm
O=C(COC(=O)c1cc2ccccc2oc1=O)c1cccc([N+](=O)[O-])c1,–,–,–,52,48,–,83
CN(C)c1ccc(-c2ccnc3c2CC(C)(C(=O)Nc2ccc(Cl)c(C(F)(F)F)c2)O3)cc1 (centres undefined),–,·,–,·,·,–,·
CC(=O)c1cccc(NC(=O)Cn2cnc(S(=O)(=O)N3CCC(C)CC3)c2)c1,–,–,–,–,41.6,–,–
OCC[C@@H]1C[C@@H](O)[C@H](O)[C@@]2(Cc3ccccc3CO2)O1,–,–,–,–,–,–,·
COC(=O)c1sc(-c2ccccc2)cc1NC(=O)C1CC1,–,–,–,–,–,–,·
CCc1nc2c(OCC(=O)C(C)(C)C)cccn2c1N(C)C(=O)COc1ccccc1,–,·,–,·,·,–,·
CC(=O)Nc1ccc(NC(=O)CCC(=O)OCC(=O)c2cccc([N+](=O)[O-])c2)cc1,–,–,–,–,47,–,86
O=C(NNC(=S)Nc1ccccc1)NNC(=S)Nc1ccccc1,–,–,–,56,44,–,88
